Five molecules from article PMC12318077 (Scientific Reports, 2025) can be followed below.

One data set relates to L. tropica promastigotes. Kind of data set: Promastigotes proliferation assessment by MTT assay. Type of data set: cell-based, Leishmania tropica. The conditions noted are these: for IC50: 48 h.
Another data set can be described thus: Cytotoxicity assay. Type of data set: cell-based. The conditions noted are these: human, 5% suspension of human blood erythrocytes. Summed up: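 Test compound (25–426 µM) incubated with a 5% suspension of human blood erythrocytes at 37 °C for 3 h. 0.1% DMSO served as the negative control and 0.5% Triton X-100 as the positive control. Samples were spun at 1000 × g for 10 min, and released hemoglobin was read at 576 nm. Percent hemolysis was calculated and CC50 derived by linear interpolation. Triplicates, mean ± SD.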

What is called IC50 is the concentration that inhibits the measured activity by half. A low value points to greater potency in that assay. Turning to “5,5′,5″-(nitrilotris(ethane-2,1-diyl))tris(3-(4-ethylphenyl)-1,3,5-thiadiazinane-2-thione) [Compound T24]”, the midpoint of inhibition in the data set with L. tropica promastigotes (L. tropica promastigotes, MTT, dose range 25–426 µM), the IC50, lay at 26.9 µM. Turning to `C[C@@H]1[C@H](O)[C@@H](C)/C=C/C=C/C=C/C=C/C=C/C=C/C=C/[C@H](O[C@@H]2O[C@H](C)[C@@H](O)[C@H](N)[C@@H]2O)C[C@@H]2O[C@](O)(C[C@@H](O)C[C@@H](O)[C@H](O)CC[C@@H](O)C[C@@H](O)CC(=O)O[C@H]1C)C[C@H](O)[C@H]2C(=O)O` [Amp-B, Amphotericin B, reference compound], in the data set on L. tropica promastigotes (Leishmania tropica), half-maximal inhibition (IC50) was put at 15.7 µM. For the same molecule, the “SI index (IC50/CC50 µM)” value in the data set with L. tropica promastigotes (ratio of hemolysis CC50 and L. tropica IC50) is listed as 0.18. As a reminder, the CC50 is the concentration giving 50% cytotoxicity. Low values mean harm at low concentration, high ones better tolerance by the cells. In the case of `CCCCN1CN(CC(=O)O)CSC1=S` [BG, 2-(5-Butyl-6-thioxo-1,3,5-thiadiazinan-3-yl) acetic acid], half-maximal cytotoxicity in the data set “Cytotoxicity assay” (CC50 at 3 h) was put at 376 µM. For `Cc1cc(C)c(N2CSC(=S)N(CCN(CCN3CN(c4c(C)cc(C)cc4C)CSC3=S)CCN3CN(c4c(C)cc(C)cc4C)CSC3=S)C2)c(C)c1` [Compound T25, 3,3′,3″-(nitrilotris(ethane-2,1-diyl))tris(5-mesityl-1,3,5-thiadiazinane-2-thione)], 27.7 µM corresponded to half-maximal inhibition in the data set on L. tropica promastigotes (Leishmania tropica) (IC50). The same molecule had a CC50 at 3 h in the data set “Cytotoxicity assay” of 89.7 µM. The matching figures for `CCCN1CN(CC(=O)O)CSC1=S` [PG, 2-(5-propyl-6-thioxo-1,3,5-thiadiazinan-3-yl)acetic acid]: 82.8 µM and 402 µM.
